Key:
Bos taurus = organism: Bos taurus; experiment: Binding selectivity against PNMT and alpha-2-adrenoceptors, measured as a ratio of respective in vitro Ki's.
[1] = biological target: T1, Phenylethanolamine N-methyltransferase (Bos taurus, UniProt P10938); experiment: In vitro inhibitory activity against bovine adrenal phenylethanolamine N-methyl-transferase (PNMT)
T1 sequence (P10938 whole entry): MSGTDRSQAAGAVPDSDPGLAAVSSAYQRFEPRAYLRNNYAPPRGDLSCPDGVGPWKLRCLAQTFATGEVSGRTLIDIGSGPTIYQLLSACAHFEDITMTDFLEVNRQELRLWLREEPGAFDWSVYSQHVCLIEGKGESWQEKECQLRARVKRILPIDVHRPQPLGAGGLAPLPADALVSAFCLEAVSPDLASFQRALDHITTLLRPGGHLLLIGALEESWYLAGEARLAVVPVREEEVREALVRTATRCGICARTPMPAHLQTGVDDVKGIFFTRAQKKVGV

[2] = biological target: T2, Adrenergic receptor alpha-2 (Rattus norvegicus, UniProt P22086+P19328+P22909); experiment: In vitro inhibitory activity against Alpha-2 adrenergic receptor using [3H]clonidine as radioligand in male Sprague-Dawley rats; type: protein assay
T2 sequence (P22086 whole entry): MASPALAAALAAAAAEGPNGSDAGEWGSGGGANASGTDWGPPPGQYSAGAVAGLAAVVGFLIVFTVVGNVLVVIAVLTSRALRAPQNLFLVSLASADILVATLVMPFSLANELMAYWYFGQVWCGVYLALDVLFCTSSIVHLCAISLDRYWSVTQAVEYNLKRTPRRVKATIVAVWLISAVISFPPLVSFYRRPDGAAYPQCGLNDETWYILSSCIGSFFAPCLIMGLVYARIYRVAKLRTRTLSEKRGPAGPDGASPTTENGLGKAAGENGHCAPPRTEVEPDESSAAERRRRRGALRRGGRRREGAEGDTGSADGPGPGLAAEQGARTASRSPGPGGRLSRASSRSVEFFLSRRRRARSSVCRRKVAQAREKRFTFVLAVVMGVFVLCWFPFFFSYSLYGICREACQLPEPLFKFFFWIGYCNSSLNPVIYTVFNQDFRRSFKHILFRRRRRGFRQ
T2 sequence (P19328 whole entry): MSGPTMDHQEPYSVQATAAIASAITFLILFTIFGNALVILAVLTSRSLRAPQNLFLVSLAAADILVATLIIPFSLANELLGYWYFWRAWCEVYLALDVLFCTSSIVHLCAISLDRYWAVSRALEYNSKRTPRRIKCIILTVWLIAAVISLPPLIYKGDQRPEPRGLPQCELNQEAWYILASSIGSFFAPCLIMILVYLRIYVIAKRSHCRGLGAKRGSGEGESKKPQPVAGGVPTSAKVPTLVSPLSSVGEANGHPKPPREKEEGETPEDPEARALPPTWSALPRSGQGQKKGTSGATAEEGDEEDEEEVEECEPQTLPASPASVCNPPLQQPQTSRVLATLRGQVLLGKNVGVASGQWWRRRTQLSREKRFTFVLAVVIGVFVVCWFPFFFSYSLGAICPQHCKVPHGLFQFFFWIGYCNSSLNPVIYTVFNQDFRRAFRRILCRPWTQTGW
T2 sequence (P22909 whole entry): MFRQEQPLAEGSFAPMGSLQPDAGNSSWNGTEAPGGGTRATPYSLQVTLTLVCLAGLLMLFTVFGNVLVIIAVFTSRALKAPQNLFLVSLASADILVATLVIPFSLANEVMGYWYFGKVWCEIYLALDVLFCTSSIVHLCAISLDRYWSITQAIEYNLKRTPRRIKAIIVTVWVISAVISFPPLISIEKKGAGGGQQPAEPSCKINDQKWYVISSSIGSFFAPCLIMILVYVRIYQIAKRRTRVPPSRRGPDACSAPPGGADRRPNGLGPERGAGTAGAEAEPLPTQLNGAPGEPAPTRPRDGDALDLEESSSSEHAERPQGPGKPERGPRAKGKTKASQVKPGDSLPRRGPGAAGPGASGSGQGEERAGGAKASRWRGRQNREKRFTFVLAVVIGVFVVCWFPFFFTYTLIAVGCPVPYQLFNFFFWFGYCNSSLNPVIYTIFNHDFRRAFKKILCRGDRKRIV
Summary of the method: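 Rat cerebral cortex (male Sprague–Dawley) homogenised in ice-cold 50 mM Tris/HCl pH 7.7, washed by three 50 000g spins, resuspended in 200 volumes. [3H]clonidine 4.0 nM final, 25 °C for 30 min, filtration, scintillation counting. Nonspecific binding with 2 μM phentolamine. Quadruplicate, five concentrations over 16-fold range. IC50 by log-probit; Ki = IC50/(1+[clonidine]/KD).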

[3] = biological target: T1, Phenylethanolamine N-methyltransferase; experiment: In vitro inhibitory activity against bovine adrenal phenylethanolamine N-methyltransferase(PNMT)

Compound | Selectivity (Bos taurus) | Ki [1] [µM] | Ki [2] [µM] | Ki [3] [µM]
Nc1ccc2c(c1)CNCC2 | 0.11 | 27 | – | –
NC(=O)c1ccc2c(c1)CNCC2 | 0.36 | 64 | – | –
CC(=O)Nc1ccc2c(c1)CNCC2 | 0.48 | 190 | 9.1 | –
CS(=O)(=O)Nc1ccc2c(c1)CNCC2 | 0.23 | – | – | –
CS(=O)(=O)c1ccc2c(c1)CNCC2 | 120 | 1.3 | 160 | –
O=S(=O)(c1ccccc1)c1ccc2c(c1)CNCC2 | 1.5 | 14 | 21 | –
C[S+]([O-])c1ccc2c(c1)CNCC2 (configuration not stated) | 1.1 | 45 | 51 | –
NCc1ccc2c(c1)CNCC2 | 0.0063 | 1900 | – | –
NS(=O)(=O)c1ccc2c(c1)CNCC2 | 180 | – | – | –
N#Cc1ccc2c(c1)CNCC2 | 5.2 | 1.4 | – | –
OCc1ccc2c(c1)CNCC2 | 0.21 | 11 | – | –
O=S(=O)(c1ccc2c(c1)CNCC2)C(Cl)(Cl)Cl | – | – | – | 1.3
O=[N+]([O-])c1ccc2c(c1)CNCC2 | 10 | 0.41 | – | –
Brc1ccc2c(c1)CNCC2 | – | – | – | 0.29
COc1ccc2c(c1)CNCC2 | 0.022 | 21 | – | –
O=C(c1ccccc1)c1ccc2c(c1)CNCC2 | 9.3 | 2.9 | – | –
Oc1ccc2c(c1)CNCC2 | 0.85 | – | – | –
C=CCS(=O)(=O)c1ccc2c(c1)CNCC2 | 9.7 | 9.8 | – | –
CS(=O)(=O)NCc1ccc2c(c1)CNCC2 | 0.055 | – | – | –
O=S(=O)(Nc1ccc(Cl)cc1)c1ccc2c(c1)CNCC2 | 2.4 | – | – | –
CS(=O)(=O)N(c1ccc2c(c1)CNCC2)S(C)(=O)=O | 0.042 | ~4500 | – | –
COC(=O)c1ccc2c(c1)CNCC2 | 0.68 | 6.7 | – | –
O=C(c1ccc2c(c1)CNCC2)C(F)(F)F | 5.6 | 5.7 | – | –
O=C(O)c1ccc2c(c1)CNCC2 | 1 | 470 | – | –
CC(=O)c1ccc2c(c1)CNCC2 | 1.2 | 4.9 | – | –
